Results reported in publication PMC11624666 (Drug Design, Development and Therapy, 2024).
Read-outs that look alike come from different tables or passages of the source.

How the values were obtained:
[1] = six clinical pharmacology studies; cited from earlier work
[2] = FDA Adverse Event Reporting System, cited from earlier work
Effect of food: fed = format: in vivo, healthy Chinese male subjects; conditions: 150 mg; P < 0.05
[3] = Safety monitoring over Part A, Part B and Part C; format: in vivo; conditions: healthy Chinese male subjects, single dose 100 mg or 150 mg
How it was run: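 Single oral dose in a randomized two-sequence (TR/RT) crossover, two periods, 7-day washout. Part A: 100 mg fasting (n = 14). Part B: 150 mg fasting (n = 44). Part C: 150 mg after a high-fat breakfast (n = 44). TEAEs, both subject-reported and investigator-observed including lab values, were collected throughout and graded by CTCAE 5.0. Monitoring covered physical exams, vital signs, laboratory tests, 12-lead ECG and CT scans.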

[4] = previous studies; cited from earlier work
[5] = ref summary of product characteristics of olaparib; cited from earlier work
[6] = patients; cited from earlier work
[7] = Chinese patients, cited from earlier work
[8] = Japanese patients, 300 mg single dosing; cited from earlier work
[9] = format: in vivo, healthy Chinese male subjects; conditions: male, human, plasma, po, 150 mg
How it was run: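 Two-sequence (TR/RT), two-period randomised crossover in 44 healthy males (18–50 y, BMI 19–26 kg/m2, ≥50 kg) with a 7-day washout. Each period: single oral 150 mg tablet (test or reference) under fasting, with fasting kept ≥4 h post-dose. Plasma spun at 1700 g, 10 min, 2–8°C, stored at −80°C. Assay: protein precipitation, HPLC-MS/MS, positive ion mode, calibration 10.0–5000 ng/mL.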

## O=C(c1cc(Cc2n[nH]c(=O)c3ccccc23)ccc1F)N1CCn2nc(C(F)(F)F)nc2C1 [fluzoparib]
[1]
  tolerability in healthy individuals: well tolerated

## O=C(c1cc(Cc2n[nH]c(=O)c3ccccc23)ccc1F)N1CCN(C(=O)C2CC2)CC1 [olaparib]
[2]; 2008 through first quarter of 2023
  adverse events received related to olaparib: 10,957
[2]
  adverse events connected to genotoxicity: no adverse events
Effect of food: fed
  difference in Tmax, fed vs fasting state: significantly prolonged
[3]
  tolerability: well tolerated
[4]
  inter-individual variation in the AUC: 55–57%
[5]
  Tmax delayed by high-fat, high-calorie meal: 2.5 h
  mean AUC increased by high-fat, high-calorie meal: approximately 8%
[6]
  first nausea, time after treatment initiation: ≤ 1 month
  first vomiting, time after treatment initiation: ≤ 2 months
  median time to first occurrence of anemia: approximately 4 weeks
[7]; 100 mg single dosing
  arithmetic mean t1/2: 7.17 h
  median Tmax: 1.95 h
[7]; 300 mg single dosing
  arithmetic mean t1/2: 6.52 h
[8]
  arithmetic mean t1/2: 9.43 h
  median Tmax: 1.98 h
[9]
  Tmax: 1.5 h
  half-life: 5.94 h
